Assay results as given in ChEMBL document CHEMBL1126880, “3-Acyl-4-hydroxyquinolin-2(1H)-ones. Systemically active anticonvulsants acting by antagonism at the glycine site of the N-methyl-D-aspartate receptor complex” (J Med Chem, 1993).
pIC50: −log10 of the molar value.

Species: Rattus norvegicus
Test: Antagonistic activity against NMDA-induced response in rat cortical slice
Type: functional
Procedure, shortened: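 Rat cortical slices were challenged with NMDA, with and without antagonist. Apparent Kb was calculated from the rightward shift of the NMDA concentration-response curve. Values are means of at least three experiments, with maximum variance (geometric mean) of 15%.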

Structure (SMILES)	Kb [µM]
CCOC(=O)C1C(=O)Nc2cc(Cl)ccc2C1=O (stereo not drawn)	65.4
O=C(Cc1ccccc1)c1c(O)c2ccc(Cl)cc2[nH]c1=O	3.92
O=C(c1c(O)nc2cc(Cl)ccc2c1O)C1CC1	3.39
COC(=O)C1C(=O)Nc2cc(Cl)ccc21 (stereo not drawn)	441

The molecules below were run on Mus musculus (assay: Effective dose of compound required to protect audiogenic seizure in DBA/2 mice administered ip).
Type: functional
Procedure, shortened: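 DBA/2 mice received compound intraperitoneally 30 min before audiogenic seizure induction. Protection was reported as an ED50 or as number protected/number tested at a single dose.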

Structure (SMILES)	ED50 [mg/kg]
O=C(Cc1ccccc1)c1c(O)c2ccc(Cl)cc2[nH]c1=O	31.6
O=C(c1c(O)nc2cc(Cl)ccc2c1O)C1CC1	4.1

These molecules were tested against Glutamate NMDA receptor (assay: Binding affinity towards NMDA receptor to displace [3H]-L-689,560 from rat cortical membranes).

pIC50	Structure (SMILES)
5.19	COC(=O)c1c(O)c2ccc(Cl)cc2[nH]c1=O
5.15	O=C(OCCc1ccccc1O)c1c(O)nc2cc(Cl)ccc2c1O
4.60	CCOC(=O)c1c(O)c2ccc([N+](=O)[O-])cc2[nH]c1=O
5.58	O=C(OCCCCc1cccc(O)c1)c1c(O)nc2cc(Cl)ccc2c1O
< 4.00	O=C1CC(=O)c2ccc(Cl)cc2N1
< 5.00	O=C(SCCc1ccccc1)c1c(O)nc2cc(Cl)ccc2c1O
6.77	O=C(OCC#Cc1cccc(O)c1)c1c(O)c2ccc(Cl)cc2[nH]c1=O
< 4.00	CC(=O)c1c(O)nc2cc(Cl)ccc2c1O
5.05	C#CCOC(=O)c1c(O)nc2cc(Cl)ccc2c1O
< 4.00	NC(=O)c1c(O)nc2cc(Cl)ccc2c1O
4.78	CCOC(=O)C1C(=O)Nc2cc(Cl)ccc2C1=O (stereo not drawn)
< 3.00	CCOC(=O)c1c(O)nc2cccc(C)c2c1O
6.57	COc1cccc(C#CCOC(=O)c2c(O)nc3cc(Cl)ccc3c2O)c1
5.58	O=C(OCCCc1cccc(O)c1)c1c(O)nc2cc(Cl)ccc2c1O
5.20	O=C(NO)c1c(O)nc2cc(Cl)ccc2c1O
5.51	CONC(=O)c1c(O)nc2cc(Cl)ccc2c1O
4.98	CCOC(=O)c1c(O)nc2cc([N+](=O)[O-])c([N+](=O)[O-])cc2c1O
5.19	C=CCOC(=O)c1c(O)c2ccc(Cl)cc2[nH]c1=O
< 4.00	CCCOC(=O)c1c(O)nc2cc(Cl)ccc2c1O
5.50	O=C1Nc2cc(Cl)ccc2C(=O)C1C(=O)c1ccccc1 (stereo not drawn)
5.16	O=C(c1cccnc1)c1c(O)nc2cc(Cl)ccc2c1O
5.21	O=C(OCc1cccc(O)c1)c1c(O)nc2cc(Cl)ccc2c1O
< 4.00	O=C(c1c(O)nc2cc(Cl)ccc2c1O)C1CCCCC1
< 4.00	CCOC(=O)C1Oc2ccc(Cl)cc2NC1=O (stereo not drawn)

pIC50	Structure (SMILES)
4.87	COC(=O)C1C(=O)Nc2cc(Cl)ccc2S1(=O)=O (stereo not drawn)
4.59	CCOC(=O)c1c(O)nc2cc(C#N)ccc2c1O
6.03	O=C(Cc1ccccc1)c1c(O)c2ccc(Cl)cc2[nH]c1=O
< 4.00	O=C(NOCc1ccccc1)c1c(O)nc2cc(Cl)ccc2c1O
< 4.00	CN(Cc1ccccc1)C(=O)c1c(O)nc2cc(Cl)ccc2c1O
5.74	O=C(OCCc1cccc(O)c1)c1c(O)nc2cc(Cl)ccc2c1O
5.62	O=C(c1ccco1)c1c(O)nc2cc(Cl)ccc2c1O
5.97	O=C(Cc1cccs1)c1c(O)nc2cc(Cl)ccc2c1O
< 4.00	O=C(NCCc1ccc(O)cc1)c1c(O)nc2cc(Cl)ccc2c1O
< 4.00	O=C(CCc1ccccc1)c1c(O)nc2cc(Cl)ccc2c1O
6.37	O=C(OCCc1c[nH]c2ccccc12)c1c(O)nc2cc(Cl)ccc2c1O
< 4.00	COC(=O)C1C(=O)Nc2cc(Cl)ccc21 (stereo not drawn)
5.03	O=C(c1c(O)nc2cc(Cl)ccc2c1O)N(O)CCc1ccccc1
4.91	CCOC(=O)c1c(O)nc2cc(C(F)(F)F)ccc2c1O
< 4.00	CCOC(=O)c1c(O)nc2ccc(Cl)cc2c1O
4.56	O=C(OCCc1ccccn1)c1c(O)nc2cc(Cl)ccc2c1O
< 4.00	O=C1CS(=O)(=O)c2ccc(Cl)cc2N1
5.52	O=C(OCCc1cccs1)c1c(O)nc2cc(Cl)ccc2c1O
5.71	O=C(c1ccsc1)c1c(O)nc2cc(Cl)ccc2c1O
4.33	CON(C)C(=O)c1c(O)nc2cc(Cl)ccc2c1O
< 4.00	CCOC(=O)c1c(O)nc2ccccc2c1O
< 4.00	CCOC(=O)c1c(O)nc2c(C)cccc2c1O
5.53	O=C(OCCc1ccc(O)cc1)c1c(O)nc2cc(Cl)ccc2c1O
